Measured values: ChEMBL document CHEMBL1268967, “Synthesis and biological evaluation of furoxan-based nitric oxide-releasing derivatives of glycyrrhetinic acid as anti-hepatocellular carcinoma agents” (Bioorg Med Chem Lett, 2010)
pIC50: −log10 of the molar value. The source made the active and inactive calls. The calls are words filed in the database; no cut-off is given here.

Legend:
Bel-7402 [1] = assay: Antiproliferative activity against human Bel7402 cells at 5 uM for 24 hrs pretreated with hemoglobin for 1 hr by MTT assay; assay type: functional, cell-based
Outline: (§1)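 BEL-7402 cells in 24-well plates were pretreated in triplicate with hemoglobin (0, 1, 5, 10 or 20 µM) for 1 h as an NO scavenger. Compound was then added at 5 or 10 µM for 24 h and cytotoxicity read by MTT. Data are mean % cytotoxicity for each condition.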

Bel-7402 [2] = assay: Antiproliferative activity against human Bel7402 cells at 10 uM for 24 hrs pretreated with hemoglobin for 1 hr by MTT assay; assay type: functional, cell-based; outline: as §1
[3] = Toxicity in human L02 cells assessed as induction of nitric oxide release at 100 uM […] by Griess assay; assay type: cell-based; conditions: l02, 100 µM
[4] = Antiproliferative activity against human L02 cells at 10 uM after 24 hrs by MTT assay; assay type: cell-based; conditions: for inhibition at 24 h, 10 µM: L02 cells; for Activity: l02, 24 h, 10 µM
Outline: (§2)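 Cells cultured in DMEM with 10% heat-inactivated fetal calf serum at 37 °C, 5% CO2, plated overnight and then exposed to 10 µM compound for 24 h. MTT was added for the last 4 h, formazan dissolved in DMSO and read at 570 nm. Values are mean % cytotoxicity ± SD from three separate experiments.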

Bel-7402 [5] = assay: Induction of nitric oxide release in human Bel7402 cells at 100 uM […] by Griess assay; assay type: functional, cell-based
HepG2 [6] = assay: Induction of nitric oxide release in human HepG2 cells at 100 uM […] by Griess assay; assay type: functional, cell-based
Bel-7402 [7] = assay: Antiproliferative activity against human Bel7402 cells at 10 uM after 24 hrs by MTT assay; assay type: functional; conditions: for inhibition of growth at 10 µM: Bel-7402, 24 h, read-out: GI; outline: as §2
Bel-7402 [8] = assay: Induction of nitric oxide release in human Bel7402 cells at 5 uM for 24 hrs pretreated with hemoglobin for 1 hr by Griess assay; assay type: functional, cell-based
Outline: (§3)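 BEL-7402 cells in 24-well plates were pretreated in triplicate with hemoglobin (0, 1, 5, 10 or 20 µM) for 1 h, then given compound at 5 or 10 µM for 24 h. NO in the cells was measured by Griess assay and reported as mean concentration for each condition.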

Bel-7402 [9] = assay: Induction of nitric oxide release in human Bel7402 cells at 10 uM for 24 hrs pretreated with hemoglobin for 1 hr by Griess assay; assay type: functional, cell-based; outline: as §3
Bel-7402 [10] = assay: Antiproliferative activity against human Bel7402 cells after 24 hrs by MTT assay; assay type: functional, cell-based; conditions: Bel-7402, 24 h
Outline: (§4)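 Cells grown in DMEM with 10% heat-inactivated fetal calf serum at 37 °C, 5% CO2; 3 × 10^5 cells/well plated overnight, then exposed in triplicate to a range of concentrations for 24 h. MTT (5 mg/mL) was added for the final 4 h, formazan dissolved in DMSO, absorbance at 570 nm. IC50 is the mean of dose–response curves from at least three independent experiments.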

HepG2 [11] = assay: Antiproliferative activity against human HepG2 cells after 24 hrs by MTT assay; assay type: functional, cell-based; conditions: HepG2, 24 h; outline: as §4

SMILES	pIC50 (Bel-7402 [10])	pIC50 (HepG2 [11])	further results
CC1(C)[C@@H](O)CC[C@]2(C)[C@H]3C(=O)C=C4[C@@H]5C[C@@](C)(C(=O)NCC(=O)OCCCCOc6no[n+]([O-])c6S(=O)(=O)c6ccccc6)CC[C@]5(C)CC[C@@]4(C)[C@]3(C)CC[C@@H]12	6.60	5.17	Activity (Bel-7402 [1]): inactive; Activity (Bel-7402 [2]): inactive; Activity [3]: Non-toxic; inhibition at 24 h, 10 µM [4]: < 18%; Activity (Bel-7402 [5]): Active; Activity (HepG2 [6]): Active; inhibition of growth at 10 µM (Bel-7402 [7]): > 83.5%; growth inhibition (GI) (Bel-7402 [8]): inactive; growth inhibition (GI) (Bel-7402 [9]): inactive
CC(=O)O[C@H]1CC[C@]2(C)[C@H]3C(=O)C=C4[C@@H]5C[C@@](C)(C(=O)OCC#CCOc6no[n+]([O-])c6S(=O)(=O)c6ccccc6)CC[C@]5(C)CC[C@@]4(C)[C@]3(C)CC[C@H]2C1(C)C	4.83	5.12	–
CC(O)CCOc1no[n+]([O-])c1S(=O)(=O)c1ccccc1 (centres undefined)	–	–	Activity [4]: Toxic; growth inhibition (GI) (Bel-7402 [7]): Active
COC(=O)[C@@]1(C)CC[C@]2(C)CC[C@]3(C)C(=CC(=O)[C@@H]4[C@@]5(C)CC[C@H](OC(=O)CCC(=O)NCCOc6no[n+]([O-])c6S(=O)(=O)c6ccccc6)C(C)(C)[C@@H]5CC[C@]43C)[C@@H]2C1	5.53	5.54	–
O=S(=O)(c1ccccc1)c1c(OC/C=C/CO)no[n+]1[O-]	–	–	Activity [4]: Toxic; growth inhibition (GI) (Bel-7402 [7]): Active
O=S(=O)(c1ccccc1)c1c(OCC#CCO)no[n+]1[O-]	–	–	Activity [4]: Toxic; growth inhibition (GI) (Bel-7402 [7]): Active
CC1(C)[C@@H](O)CC[C@]2(C)[C@H]3C(=O)C=C4[C@@H]5C[C@@](C)(C(=O)NCC(=O)OCCCOc6no[n+]([O-])c6S(=O)(=O)c6ccccc6)CC[C@]5(C)CC[C@@]4(C)[C@]3(C)CC[C@@H]12	6.37	5.42	Activity [3]: Non-toxic; inhibition at 24 h, 10 µM [4]: < 18%; Activity (Bel-7402 [5]): Active; Activity (HepG2 [6]): Active; inhibition of growth at 10 µM (Bel-7402 [7]): > 83.5%
COC(=O)[C@@]1(C)CC[C@]2(C)CC[C@]3(C)C(=CC(=O)[C@@H]4[C@@]5(C)CC[C@H](OC(=O)CCC(=O)OCCOc6no[n+]([O-])c6S(=O)(=O)c6ccccc6)C(C)(C)[C@@H]5CC[C@]43C)[C@@H]2C1	5.11	4.74	–
O=S(=O)(c1ccccc1)c1c(OCCCO)no[n+]1[O-]	–	–	Activity [4]: Toxic; growth inhibition (GI) (Bel-7402 [7]): Active
O=S(=O)(c1ccccc1)c1c(OCCCCO)no[n+]1[O-]	–	–	Activity [4]: Toxic; growth inhibition (GI) (Bel-7402 [7]): Active
CC(=O)O[C@H]1CC[C@]2(C)[C@H]3C(=O)C=C4[C@@H]5C[C@@](C)(C(=O)OCCOCCOc6no[n+]([O-])c6S(=O)(=O)c6ccccc6)CC[C@]5(C)CC[C@@]4(C)[C@]3(C)CC[C@H]2C1(C)C	4.67	4.50	–
CC(=O)O[C@H]1CC[C@]2(C)[C@H]3C(=O)C=C4[C@@H]5C[C@@](C)(C(=O)NCCOc6no[n+]([O-])c6S(=O)(=O)c6ccccc6)CC[C@]5(C)CC[C@@]4(C)[C@]3(C)CC[C@H]2C1(C)C	4.85	4.62	–

More lines, main results first:

pIC50 (Bel-7402 [10])	pIC50 (HepG2 [11])	SMILES	further results
5.09	4.44	COC(=O)[C@@]1(C)CC[C@]2(C)CC[C@]3(C)C(=CC(=O)[C@@H]4[C@@]5(C)CC[C@H](OC(=O)CCC(=O)OCCCCOc6no[n+]([O-])c6S(=O)(=O)c6ccccc6)C(C)(C)[C@@H]5CC[C@]43C)[C@@H]2C1	–
< 4.30	< 4.30	CC1(C)[C@@H](O)CC[C@]2(C)[C@H]3C(=O)C=C4[C@@H]5C[C@@](C)(C(=O)O)CC[C@]5(C)CC[C@@]4(C)[C@]3(C)CC[C@@H]12 [ENOXOLONE]	–
4.70	4.80	COC(=O)[C@@]1(C)CC[C@]2(C)CC[C@]3(C)C(=CC(=O)[C@@H]4[C@@]5(C)CC[C@H](OC(=O)CCC(=O)OCCOCCOc6no[n+]([O-])c6S(=O)(=O)c6ccccc6)C(C)(C)[C@@H]5CC[C@]43C)[C@@H]2C1	–
4.81	4.94	CC(=O)O[C@H]1CC[C@]2(C)[C@H]3C(=O)C=C4[C@@H]5C[C@@](C)(C(=O)OCCCOc6no[n+]([O-])c6S(=O)(=O)c6ccccc6)CC[C@]5(C)CC[C@@]4(C)[C@]3(C)CC[C@H]2C1(C)C	–
5.42	5.29	CC1(C)[C@@H](O)CC[C@]2(C)[C@H]3C(=O)C=C4[C@@H]5C[C@@](C)(C(=O)NCC(=O)OCCOCCOc6no[n+]([O-])c6S(=O)(=O)c6ccccc6)CC[C@]5(C)CC[C@@]4(C)[C@]3(C)CC[C@@H]12	–
5.02	5.19	CC(=O)O[C@H]1CC[C@]2(C)[C@H]3C(=O)C=C4[C@@H]5C[C@@](C)(C(=O)NCC(=O)OCCOCCOc6no[n+]([O-])c6S(=O)(=O)c6ccccc6)CC[C@]5(C)CC[C@@]4(C)[C@]3(C)CC[C@H]2C1(C)C	–
6.05	5.69	COc1cccc2c1C(=O)c1c(O)c3c(c(O)c1C2=O)C[C@@](O)(C(=O)CO)C[C@@H]3O[C@H]1C[C@H](N)[C@H](O)[C@H](C)O1 [DOXORUBICIN]	–
5.86	5.04	CC1(C)[C@@H](O)CC[C@]2(C)[C@H]3C(=O)C=C4[C@@H]5C[C@@](C)(C(=O)NCC(=O)OCCOc6no[n+]([O-])c6S(=O)(=O)c6ccccc6)CC[C@]5(C)CC[C@@]4(C)[C@]3(C)CC[C@@H]12	–
6.08	5.47	CC1(C)[C@@H](O)CC[C@]2(C)[C@H]3C(=O)C=C4[C@@H]5C[C@@](C)(C(=O)NCC(=O)OCC#CCOc6no[n+]([O-])c6S(=O)(=O)c6ccccc6)CC[C@]5(C)CC[C@@]4(C)[C@]3(C)CC[C@@H]12	Activity [3]: Non-toxic; inhibition at 24 h, 10 µM [4]: < 18%; Activity (Bel-7402 [5]): Active; Activity (HepG2 [6]): Active; inhibition of growth at 10 µM (Bel-7402 [7]): > 83.5%
5.42	4.83	CC(=O)O[C@H]1CC[C@]2(C)[C@H]3C(=O)C=C4[C@@H]5C[C@@](C)(C(=O)OCCOc6no[n+]([O-])c6S(=O)(=O)c6ccccc6)CC[C@]5(C)CC[C@@]4(C)[C@]3(C)CC[C@H]2C1(C)C	–
5.04	4.87	COC(=O)[C@@]1(C)CC[C@]2(C)CC[C@]3(C)C(=CC(=O)[C@@H]4[C@@]5(C)CC[C@H](OC(=O)CCC(=O)OCCCOc6no[n+]([O-])c6S(=O)(=O)c6ccccc6)C(C)(C)[C@@H]5CC[C@]43C)[C@@H]2C1	–
4.87	4.94	COC(=O)[C@@]1(C)CC[C@]2(C)CC[C@]3(C)C(=CC(=O)[C@@H]4[C@@]5(C)CC[C@H](OC(=O)CCC(=O)OCC#CCOc6no[n+]([O-])c6S(=O)(=O)c6ccccc6)C(C)(C)[C@@H]5CC[C@]43C)[C@@H]2C1	–
5.61	5.13	CC1(C)[C@@H](O)CC[C@]2(C)[C@H]3C(=O)C=C4[C@@H]5C[C@@](C)(C(=O)NCCOc6no[n+]([O-])c6S(=O)(=O)c6ccccc6)CC[C@]5(C)CC[C@@]4(C)[C@]3(C)CC[C@@H]12	–
